In the RNAGym collection of RNA variant scans (doi:10.1126/science.aae0568):
Fewer inactive variants are shown than the library holds.

B1: tRNA (parent)
chain: GUUCCGUUGGCGUAAUGGUAACGCGUCUCCCUCCUAAGGAGAAGACUGCGGGUUCGAGUCCCGUACGGAACG

Variants of: B1
Assay: yeast fitness relative to wild type (ratio to wild type); higher = fitter; tRNA-Arg(CCU), competitive growth, 37 C, YPD
In short: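 Start and end populations of a pooled competition were compared by 100-nucleotide paired-end sequencing of gene amplicons. The Saccharomyces cerevisiae strains carried tRNA-Arg(CCU) gene variants at the native genomic locus, synthesised with a 3% per-site mutation rate at 69 sites, and competed in YPD at 37°C for 24 hours in six parallel replicates. Darwinian fitness relative to wild type was based on the change in genotype frequencies. Genotypes required ≥ 100 starting reads, and estimates < 0.5 were set to 0.5.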

**Q.** With GUUCCGUUGGCGCAAUGGUAACGCCUCUCCCUCCUAAGGAGAAGACUGCGGGUUCGAGUUCUGUACGGAACG [U13C G25C C60U C62U] as the variant, how does the yeast fitness read?
**A.** ≤ 0.5

**Q.** For GUUCCGUUGGCGCAAUGGUAACGCGUCUCCCUCCUAAGGAGAAGACUGCGGGUUCGAAUCCCGUACGGACCG [U13C G58A A70C], which yeast fitness is on record?
**A.** 0.817

**Q.** Which yeast fitness does the source give for GUUCCGUUGGCGCAAUGGUAACGCGUCUCCCUCCUAAGAAGAAGACUGCGGGUUCGAGUCCCGUACGGAACG [U13C G39A] here?
**A.** 0.982

**Q.** For GUUCCGUUGGCGCAAUGGUAACGCGUCUCCCUCCUAAGGAGAAGACUGCGGGUUCAAGUCCCGUAUGGAACG [U13C G56A C66U], which yeast fitness is on record?
**A.** 0.696

**Q.** For GUUCCGUUGGCGCAAUGGUAACGCGUCUCCCUCCUAAAGAGAAGACUGCGGGUUCGAGUCCCGUACGGAUCG [U13C G38A A70U], which yeast fitness is on record?
**A.** 0.525

**Q.** With GUUCCGUUGGCGCAAUGGUAACGCGUCUCCCUCCUAAGGAGAAGACAGCGGGUUCGAGUCCUGUACGGAACG [U13C U47A C62U] as the variant, how does the yeast fitness read?
**A.** 0.596

**Q.** Which yeast fitness does the source give for GUUCCGUUGGCGCAAUGGUAACGCGUCUCCCUCCUAAGGAGAAGACUGCGGGUUCGAGUACCGUACGGAACG [U13C C60A] here?
**A.** 0.685

**Q.** Which yeast fitness does the source give for GUUCCGUUGGCGCAAUGGUAACGCGUCUCCCUCCUAAGGAGAAGACUGCGGGUUCGAGUUCCGUACGGAACG [U13C C60U] here?
**A.** 0.725

**Q.** With GUUCCGUUGGCGCAAUGGUAACGCGUCUCCCUCCUAAGGAGAAGACUGCGGAUUCGAGUCCCGUACGGAACG [U13C G52A] as the variant, how does the yeast fitness read?
**A.** 0.735

**Q.** For GUUCCGUUGGCGCAAUGGUAACGCGUCUCCCUCCUAAGGAGAAGACUGCCGGUUCGAGUCCCGUAUGGAACG [U13C G50C C66U], which yeast fitness is on record?
**A.** ≤ 0.5

**Q.** With GUUCCGUUGGCGCAAUGGUAACGCGUCUCCCUCCUAAGGAGAAGACUGCGGGUUCGAGUCCCGUAGGGAACG [U13C C66G] as the variant, how does the yeast fitness read?
**A.** 0.742

**Q.** For GUUCCGUUGGCGCAAUGGUAACGCGUCUCCCUCCUAAGGAGAAGACUGCGGGUUCGAGUCCCGUAAGGAACG [U13C C66A], which yeast fitness is on record?
**A.** 0.556

**Q.** With GUUCCGUUGGCGCAAUGGUAACGCGUCUCCCUCCUAAGGAGAAGACUGCGGGUUCGAGUCACGUACAGAACG [U13C C61A G67A] as the variant, how does the yeast fitness read?
**A.** ≤ 0.5

**Q.** Which yeast fitness does the source give for GUUCCGUUGGCGCAAGGGUAACGCCUCUCCCUCCUAAGGAGAAGACUGCGGGUUCGAGUCCCGUACGGAACG [U13C U16G G25C] here?
**A.** ≤ 0.5

**Q.** For GUUCCGUUGGCGCAAUGGUAACGCGUCUCCCUCCUAAGGAGAAGACUGCGCGUCCGAGUCCCGUACGGAACG [U13C G51C U54C], which yeast fitness is on record?
**A.** ≤ 0.5

**Q.** Which yeast fitness does the source give for GUUCCGUUGGCGCAAUGAUAACGCGUCUCCCUCCUAAGGAAAAGACUGCGGGUUCGAGUCCGGUUCGGAACG [U13C G18A G41A C62G A65U] here?
**A.** 0.619

**Q.** With GUUCCGUUGGCGCAAUGGUAACGCGUCUCCCUCCUAAGGAGAACACUGCGGGUUCGAAUCCCGUACGGAACG [U13C G44C G58A] as the variant, how does the yeast fitness read?
**A.** 0.927

**Q.** With GUUCCGUUGGCGCAAUGGAAUCGAGUCUCCCUCCUAAGGAGAAGACUGCGGGUCCGAGCCCCGUACGGGACG [U13C U19A A21U C24A U54C U59C A69G] as the variant, how does the yeast fitness read?
**A.** ≤ 0.5

**Q.** With GUUCCGUUGGCGCAAUGGUAACGCGCCUCCCUCCUAAGGAGAAGACUGCGGGUUCGAGUCCCGUCCGGAACG [U13C U26C A65C] as the variant, how does the yeast fitness read?
**A.** 0.661

**Q.** For GUUCCGUUGGCGCAAUGGUAACGCGUCUCCCUCCUAAGGAGAAGACUGCGGGUUCGAGUCGCGUACGGAACG [U13C C61G], which yeast fitness is on record?
**A.** 0.609

**Q.** With GUUCCGUUGGCGCAAUGGUAACGCGUCUCCCUCCUAAGGAGAAGACUGCGGGUUCGAGUCGCGUACUGAACG [U13C C61G G67U] as the variant, how does the yeast fitness read?
**A.** 0.6

**Q.** Which yeast fitness does the source give for GUUCCGUUGGCGCAAUGGUAACGCGUCUCCCUCCUAAGGAGAAGACUGCGGGUUCGAGUCCAGUACGGAACG [U13C C62A] here?
**A.** 0.68

**Q.** Which yeast fitness does the source give for GUUCCGUUGGCGCAAUGGUAACGCGUCUCCCUCCUAAGGAGAAGACUGCGGGUUCGAGUCCUGUACGGAACG [U13C C62U] here?
**A.** 1.01

**Q.** For GUUCCGUUGGCGCAAUGGUAACGCGUCUCCCUCCUAAGGAGAAGACUCCAGGUUCGAGUCCCGUACGGAACG [U13C G48C G50A], which yeast fitness is on record?
**A.** ≤ 0.5

**Q.** With GUUCCGUUGGCGCAAUGGUAACGCGUCUCCCUCCUAACGAGACGACUGCGCGUUCCAGUCCCGUACGGGACG [U13C G38C A43C G51C G56C A69G] as the variant, how does the yeast fitness read?
**A.** ≤ 0.5

**Q.** For GUUCCGUUGGCGCAACGGUAACGCGACUCCCUCCUAAGGAGAAGACUGCGGGUUCGAGUCCCGUACGGAACG [U13C U16C U26A], which yeast fitness is on record?
**A.** 0.637

**Q.** For GUUCCGUUGGCGCAAGGGUAACGCGUCUCCCUCCUAAGGAGAAGACUGCGGGUUCGAGUCCCGUGCGGAACG [U13C U16G A65G], which yeast fitness is on record?
**A.** 0.572

**Q.** Which yeast fitness does the source give for GUUCCGUUGGCGCAAUGGUAACACGUCUGCCUCCUAAGGAGAAGUCUGCGGGUUCGAGUCCUGUACGGAACG [U13C G23A C29G A45U C62U] here?
**A.** ≤ 0.5

**Q.** Which yeast fitness does the source give for GUUCCGUUGGCGCAAUGGUAACGCGUCCCCCUCCUAAGGAGAAGACUACGGGUUCGAGUCGCGUACGGCACG [U13C U28C G48A C61G A69C] here?
**A.** ≤ 0.5

**Q.** For GUUCCGUUGGCGCAAUGGUAACGCGGUUCCCUCCUAAGGAGAAGACUGUGGGUUCGAGUCCCGUAUGGAACG [U13C U26G C27U C49U C66U], which yeast fitness is on record?
**A.** 0.801

**Q.** Which yeast fitness does the source give for GUUCCGUUGGCGCAAUGGUAACGCGUCUCCCUCCUAAGGAGAAGACUGCGGGUUCGAGUACCGUACGGAGCG [U13C C60A A70G] here?
**A.** 0.588

**Q.** With GUUCCGUUGGCGCAAGGGUAACGCGUGUCCCUCCUAAGGAGAAGACUGAGGGUUCGAGUACCGUACGGAACG [U13C U16G C27G C49A C60A] as the variant, how does the yeast fitness read?
**A.** ≤ 0.5

**Q.** For GUUCCGUUGGCGCAAUGGUAACGCGCCUCCCUCCUAAGGAGAAGACUGCGGGUUCGAGUCCCGUACGGAACG [U13C U26C], which yeast fitness is on record?
**A.** 0.809

**Q.** For GUUCCGUUGGCGCAAUGGUAACGCGUCUCCCUCCUAACGUGAAGACUGAGGGUUCGAGUCCCGUAAGGAACG [U13C G38C A40U C49A C66A], which yeast fitness is on record?
**A.** ≤ 0.5

**Q.** For GUUCCGUUGGCGCAAUGGUAACGCGUCUCCCUCCUAAGGAGAAGACAGCGGGUUCGAGUCCCGUACGAAACG [U13C U47A G68A], which yeast fitness is on record?
**A.** ≤ 0.5

**Q.** For GUUCCGUUGGCGCAAUGGUAACGCGUCUCCCUCCUAACGAGACGACUGCGCGUUCCAGUCCCGUACGGAACG [U13C G38C A43C G51C G56C], which yeast fitness is on record?
**A.** 0.531

**Q.** Which yeast fitness does the source give for GUUCCGUUGGCGCAAUGGUAACCCGUCUCCCUCCUAAGGAGAAGACUGCGGGUUCGAGUCCCGUACGGAGCG [U13C G23C A70G] here?
**A.** 0.585

**Q.** Which yeast fitness does the source give for GUUCCGUUGGCGCAAUGGUAACGCGUCUCCCUCCUAAGGAGAAGACUCCGGGUUCGAGUCCCGUACGGAACG [U13C G48C] here?
**A.** 0.906
